According to publication PMC5259643 (Journal of Veterinary Internal Medicine, 2017):
Read-outs that look alike come from different tables or passages of the source.

Assays:
[1] = Laryngoscopy with doxapram stimulation in dogs with brachycephalic syndrome; type: in vivo
[2] = Management of Addisonian crisis; type: in vivo, dogs; details: for outcome: HSS CRI 0.3 to 0.625 mg/kg/h (n = 7), dexamethasone IV 0.05 to 0.3 mg/kg (n = 8)
[3] = Transcutaneous ICG plasma disappearance rate; type: in vivo, dogs
How it was run: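 Healthy dogs received indocyanine green 0.5 mg/kg IV daily on three days. The plasma disappearance rate was read transcutaneously with a monitor probe, and the intrasubject coefficient of variation was calculated from the daily values.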

[4] = ref previously reported data; cited from earlier work
[5] = target: Steroidogenic factor‐1 (SF‐1) (Canis lupus familiaris, UniProt A0A5K7W231); experiment: Cortisol and mRNA in normal canine primary adrenocortical cell suspensions; type: cell-based, dogs; details: 10^‐8 to 10^‐5 M
How it was run: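 Primary adrenocortical cells from normal canine adrenals were cultured as suspensions, with synthetic ACTH added to mimic hypercortisolism. Cells were exposed to SF-1 inverse agonists, with a DMSO vehicle control. Cortisol was measured in the culture media. RT-qPCR gave relative mRNA expression of steroidogenic enzymes, SF-1 and MC2R.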

[6] = Hypothyroidism after low‐dose radioiodine in hyperthyroid cats; type: in vivo; details: 30 hypothyroid cats supplemented
How it was run: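 Hyperthyroid cats successfully treated with low-dose 131I (n = 569) had serum T4 and TSH measured at 1, 3, 6, 12 and ≥18 months after treatment. Cats that developed high TSH were classed as overtly hypothyroid if T4 was low, or subclinically hypothyroid if T4 was normal.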

[7] = system: feline liver organoids; experiment: Lipid accumulation in liver organoids exposed to free fatty acids; type: cell-based, cats; details: LD540, flow cytometry
How it was run: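 Feline liver organoids were incubated with vehicle or free fatty acids and stained with the lipophilic dye LD540. Fluorescence was quantified by flow cytometry. β-oxidation of excess fatty acids was probed with a CPT-1 inhibitor and with L-carnitine supplementation.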

[8] = Sedation of dogs with stage B2 MMVD; type: in vivo
[9] = system: Leishmania infantum; experiment: Randomized allopurinol‐controlled trial in dogs with clinical leishmaniosis; type: in vivo; details: bone marrow; with MGA
[10] = target: T1, serum angiotensin‐converting enzyme (ACE) (Canis lupus familiaris, UniProt A0A8I3S3I6); experiment: Serum ACE activity after benazepril with or without pimobendan; type: in vivo, dogs; details: for serum ACE activity versus baseline: days 1 and 15
T1 sequence (A0A8I3S3I6 31-1241): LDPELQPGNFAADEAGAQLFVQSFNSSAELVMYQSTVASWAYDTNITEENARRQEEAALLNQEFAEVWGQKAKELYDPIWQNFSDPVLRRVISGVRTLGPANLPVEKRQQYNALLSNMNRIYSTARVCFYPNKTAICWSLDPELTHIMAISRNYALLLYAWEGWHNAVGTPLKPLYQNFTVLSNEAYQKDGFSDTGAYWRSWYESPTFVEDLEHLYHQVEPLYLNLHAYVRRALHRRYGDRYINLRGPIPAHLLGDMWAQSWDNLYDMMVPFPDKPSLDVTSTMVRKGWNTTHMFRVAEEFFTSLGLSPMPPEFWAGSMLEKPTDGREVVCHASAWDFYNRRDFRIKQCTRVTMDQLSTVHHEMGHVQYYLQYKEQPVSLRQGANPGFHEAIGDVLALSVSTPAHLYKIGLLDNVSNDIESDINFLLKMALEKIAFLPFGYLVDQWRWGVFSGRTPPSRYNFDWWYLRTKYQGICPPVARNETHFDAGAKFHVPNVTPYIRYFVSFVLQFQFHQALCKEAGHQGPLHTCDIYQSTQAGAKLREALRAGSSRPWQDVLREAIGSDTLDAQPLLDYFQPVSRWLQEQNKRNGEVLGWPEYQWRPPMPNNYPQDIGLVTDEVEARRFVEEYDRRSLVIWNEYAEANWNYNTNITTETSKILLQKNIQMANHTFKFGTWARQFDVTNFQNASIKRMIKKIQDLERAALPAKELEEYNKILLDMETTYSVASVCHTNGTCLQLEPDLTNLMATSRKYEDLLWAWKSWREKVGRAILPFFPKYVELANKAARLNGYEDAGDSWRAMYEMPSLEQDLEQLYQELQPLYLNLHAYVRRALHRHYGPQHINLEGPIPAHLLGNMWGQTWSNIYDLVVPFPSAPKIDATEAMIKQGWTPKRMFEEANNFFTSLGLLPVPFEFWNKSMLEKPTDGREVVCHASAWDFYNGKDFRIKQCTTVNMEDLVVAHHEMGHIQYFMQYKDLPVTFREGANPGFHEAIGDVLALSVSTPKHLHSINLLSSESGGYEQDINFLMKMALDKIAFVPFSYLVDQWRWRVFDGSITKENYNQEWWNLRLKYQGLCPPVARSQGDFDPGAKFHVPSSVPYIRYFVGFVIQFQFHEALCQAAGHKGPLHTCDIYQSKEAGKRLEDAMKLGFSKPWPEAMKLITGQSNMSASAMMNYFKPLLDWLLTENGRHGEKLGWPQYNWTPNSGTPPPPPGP
How it was run: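 In a prospective, randomised, parallel-group design, 48 healthy beagles were split into four groups: placebo twice daily; benazepril 0.5 mg/kg once each morning; benazepril 0.25 mg/kg twice daily; or benazepril 0.25 mg/kg plus pimobendan 0.125 mg/kg, both twice daily. Dosing was oral for 15 days. Serum ACE was assayed radio-enzymatically at baseline, at 12 post-dose times on day 1, and on day 15 (steady state).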

[11] = system: E.Coli; experiment: Cat with E.coli associated granulomatous colitis; type: in vivo
[12] = system: bacteria isolated from urinary cultures; experiment: Urine culture sensitivity in dogs with DM and/or HAC; type: cell-based
[13] = system: Aelurostrongylus abstrusus; Angiostrongylus vasorum; experiment: Lungworm infection in cats and dogs in Rome treated with fenbendazole; type: in vivo
How it was run: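 Animals were diagnosed by faecal testing, BAL, lung cytology or post mortem. All received fenbendazole 50 mg/kg for 3 weeks, with further therapy according to clinical status; outcome was recorded.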

[14] = dogs with HAC; ref other studies; cited from earlier work
[15] = system: Troglostrongylus brevior; experiment: Anthelmintic treatment of feline lungworm infection; type: in vivo, cats; details: single administration; moxidectin n = 2, emodepside n = 1
[16] = system: T. brevior/A. abstrusus; experiment: Anthelmintic treatment of feline lungworm infection; type: in vivo, cats; details: five of six cats
How it was run: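 Cats with natural Troglostrongylus brevior/Aelurostrongylus abstrusus co-infection were treated with one of: single topical emodepside (n = 1), single oral milbemycin oxime (n = 2), or moxidectin given two (n = 2) or three (n = 1) times. Clinical course and time to recovery were followed.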

[17] = Simvastatin in dogs with hyperlipidemia; type: in vivo; details: three months; n = 5; range 181–399
[18] = Oral torasemide in cats with CHF; type: in vivo
How it was run: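 Cats with CHF, previously on furosemide (median 6 mg/kg/24 h), were switched to oral torasemide. The median starting dose was 0.5 mg/kg/24 h (range 0.1–0.75), given once daily or split twice daily. Renal values and potassium were rechecked at follow-up.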

[19] = Cortisol monitoring in dogs with hyperadrenocorticism on trilostane; type: in vivo
How it was run: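 Multicentre open-label prospective study in dogs with hyperadrenocorticism on trilostane. Serum cortisol was measured pre-trilostane, 3 h post-trilostane, and 1 h post-ACTH stimulation.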

[20] = Echocardiography, blood pressure and heart rate before and after sedation; type: in vivo, cats; details: ten minutes after sedation
[21] = system: Capillaria aerophila; experiment: Anthelmintic treatment of feline lungworm infection; type: in vivo, cats; details: single administration, one cat

Chain of Steroidogenic factor‐1 (SF‐1) (A0A5K7W231 1-461): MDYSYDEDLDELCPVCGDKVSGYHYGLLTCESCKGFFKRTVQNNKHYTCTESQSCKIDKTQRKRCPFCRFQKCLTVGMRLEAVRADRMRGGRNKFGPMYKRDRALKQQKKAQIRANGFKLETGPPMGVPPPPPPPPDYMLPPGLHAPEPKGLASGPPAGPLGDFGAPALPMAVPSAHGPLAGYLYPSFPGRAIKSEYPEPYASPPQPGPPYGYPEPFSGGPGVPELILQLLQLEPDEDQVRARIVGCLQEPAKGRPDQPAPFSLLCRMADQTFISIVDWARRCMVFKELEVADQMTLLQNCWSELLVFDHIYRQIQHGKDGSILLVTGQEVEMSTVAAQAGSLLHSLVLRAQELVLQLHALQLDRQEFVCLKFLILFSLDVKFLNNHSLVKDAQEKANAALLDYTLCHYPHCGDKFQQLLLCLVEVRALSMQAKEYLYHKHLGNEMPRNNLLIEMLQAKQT

CCN1CC(CCN2CCOCC2)C(c2ccccc2)(c2ccccc2)C1=O.Cl (stereo not drawn) [Dxp, doxapram hydrochloride]
mean degree of laryngeal collapse (0 to 3) ([1]; after 1.1 mg/kg IV, before 1.64 [0–3], P < 0.001, 26 dogs): 1.07 [0–3] | laryngeal abduction ([1]; after injection): significant abduction of laryngeal cartilages could be observed in all dogs

C[C@]12CCC(=O)C=C1CC[C@@H]1[C@@H]2[C@@H](O)C[C@@]2(C)[C@H]1CC[C@]2(O)C(=O)COC(=O)CCC(=O)O [HSS, hydrocortisone sodium succinate]
outcome [2]: all patients surviving to discharge | median time for Na+ concentration to normalise ([2]; group A (HSS) versus group B (dexamethasone), P = 0.0424): significantly shorter in group A compared to group B

CC1(C)C(/C=C/C=C/C=C/C=C2\N(CCCCS(=O)(=O)O)c3ccc4ccccc4c3C2(C)C)=[N+](CCCCS(=O)(=O)[O-])c2ccc3ccccc3c21 [ICG, Indocyanine green]
mean ICG‐PDR ([3]; day one, 0.5 mg/kg IV, six healthy Beagles, transcutaneous): 7.8 ± 3.4 %/min | mean ICG‐PDR ([3]; day three): 7.9 ± 2.6 %/min | mean ICG‐PDR ([3]; day two): 8.8 ± 3.7 %/min | highest individual %CV ([3]; dog, in vivo): 52.5% | mean intrasubject %CV of ICG‐PDR ([3]; three consecutive days): 35.9 ± 16.8% | mean ICG‐PDR [4]: 7.79 ± 3.3 %/min

CCOC(=O)C(C)Oc1cccc2c(=O)n(CC(=O)Nc3ccc4c(c3)OCCO4)ccc12 (stereo not drawn) [IsoqA]
effect on cortisol production [5]: no significant effect on cortisol production

N[C@@H](Cc1cc(I)c(Oc2cc(I)c(O)c(I)c2)c(I)c1)C(=O)O [Levothyroxine]
serum TSH and creatinine [6]: significantly decreased both serum TSH and creatinine concentrations

C[N+](C)(C)C[C@H](O)CC(=O)[O-] [L‐carnitine]
lipid accumulation under excess FFA [7]: attenuated

Cc1cccc(C(C)c2cnc[nH]2)c1C (stereo not drawn) [M group, medetomidine]
regurgitant jet area (ARJ/LAA) ([8]; T1, 30 minutes after medetomidine, n = 8 per group): significantly decreased | body weight‐indexed LVIDs ([8]; T1, P < 0.05): increased | shortening fraction ([8]; T1, P < 0.05): decreased

Oc1ncnc2[nH]ncc12 [allopurinol]
parasite load by RT‐QPCR [9]: significantly reduced parasite load

CCOC(=O)[C@H](CCc1ccccc1)N[C@H]1CCc2ccccc2N(CC(=O)O)C1=O [benazepril]
serum ACE activity versus baseline ([10]; group B, 0.5 mg/kg once daily PO): significant reductions in serum ACE activity compared to baseline | serum ACE activity versus baseline ([10]; group C, 0.25 mg/kg twice daily PO): significant reductions in serum ACE activity compared to baseline | 0.25 mg/kg twice daily compared to 0.5 mg/kg once daily ([10]; non‐inferiority shown): equivalent inhibition of serum ACE activity

C[C@@H]1C[C@H]2[C@@H]3CCC4=CC(=O)C=C[C@]4(C)[C@@]3(F)[C@@H](O)C[C@]2(C)[C@@]1(O)C(=O)CO [dexamethasone]
outcome [2]: all patients surviving to discharge

CCN1CCN(c2cc3c(cc2F)c(=O)c(C(=O)O)cn3C2CC2)CC1 [enrofloxacin]
clinical response ([11]; 5 mg/kg SID for 6 weeks, one cat): complete resolution of clinical signs | remission sustained ([11]; to date): 4 months | bacterial resistance [12]: 38%

CCOC(=O)[C@@]1(CCCCCCOc2ccc(Cl)cc2)CO1 [etomoxir]
lipid accumulation under excess FFA [7]: enhanced

COC(=O)Nc1nc2ccc(Sc3ccccc3)cc2[nH]1 [fenbendazole]
outcome in dogs ([13]; 50 mg/kg for 3 weeks plus other therapy, 21 dogs): Five dogs died; the others recovered | outcome in cats ([13]; 50 mg/kg for 3 weeks, 20 cats): fully recovered

Clc1ccc(C(c2ccccc2Cl)C(Cl)Cl)cc1 (stereo not drawn) [mitotane]
mean survival time [14]: 985 ± 57 days

CO/N=C1\C[C@]2(C[C@@H]3C[C@@H](C/C=C(\C)C[C@@H](C)/C=C/C=C4\CO[C@@H]5[C@H](O)C(C)=C[C@@H](C(=O)O3)[C@]45O)O2)O[C@H](/C(C)=C/C(C)C)[C@H]1C [moxidectin]
time to recovery [15]: 14 to 42 days | time to being healthy [16]: 14 to 42 days

CCC(C)(C)C(=O)O[C@H]1C[C@@H](C)C=C2C=C[C@H](C)[C@H](CC[C@@H]3C[C@@H](O)CC(=O)O3)[C@H]21 [simvastatin]
plasma cholesterol [17]: 298 ± 109.9

Cc1cccc(Nc2ccncc2S(=O)(=O)NC(=O)NC(C)C)c1 [torasemide]
main adverse clinical effect ([18]; in vivo): worsening azotaemia | tolerability ([18]; in vivo): tolerated by this population of cats with CHF | median survival time after commencing torasemide ([18]; range 7–177 d, 11 cats): 48 days

C[C@]12CC[C@H]3[C@@H](CC[C@@]45O[C@@H]4C(O)=C(C#N)C[C@]35C)[C@@H]1CC[C@@H]2O [trilostane]
median cortisol pre‐trilostane ([19]; 21 dogs, 45 pairs on same dose): 114.0 nmol/L | median cortisol 1 hour post‐ACTH stimulation ([19]; dog, in vivo): 110.0 nmol/L | median cortisol 3 hours post‐trilostane ([19]; significantly lower than the other two): 53.5 nmol/L | mean survival time [14]: 1051 ± 78 days

dexmedetomidine and buprenorphine
IVSd, IVSs, LVPWd, LVPWs, Ao, La/Ao, pulmonic acceleration time [20]: did not differ pre‐ and post‐sedation | LVIDd, LVIDs, RVIDd, LA, pulmonic deceleration time, SBP, DBP, MAP ([20]; 50 cats, P ≤ 0.022): increased after sedation | Vmax Ao, Vmax A pulm, FS, AT/DT and HR ([20]; P < 0.0001): decreased after sedation

eprinomectin
outcome [21]: healthy after two weeks
